Series [1] deals with D(2) dopamine receptor (Rattus norvegicus) (UniProt P61169). As to the kind of experiment: In vitro inhibition of [3H]spiperone binding to dopamine receptor D2 from rat brain limbic tissue at 1 uM. It counts as tissue-based. The following applies: Limbic system.
Series [2] relates to Mus musculus. As to the kind of experiment: Inhibition of apomorphine induced climbing behavior in mice after intraperitoneal administration. Type of series: functional. The following applies: ip. The method in brief:
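Male CF-1 mice (20-25 g), acclimated at least 3 days, received compound in 0.25% Tween 80 ip at 1, 10, 30 and 60 mg/kg (six/dose) or vehicle. 30 min later they were challenged with apomorphine 1 mg/kg sc. Climbing was scored every 5 min and totaled over 30 min.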

The species entered for series [3] is Rattus norvegicus. The experiment in a line: Concentration required to produce 50% block in avoidance responding in conditioned avoidance response test in rat. Type of series: functional. A digest of the protocol: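 Trained rats in shelf-jump and/or discrete-trial conditioned avoidance paradigms. Drug given ip or po to at least five rats per dose, with a control session before each drug run. Trials without avoidance (avoidance block) were counted per dose as a percentage of total trials, with control set at 100%. AB50 was taken from a least-squares dose-effect regression line.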

The nature of series [4]: Ratio of ED50 stereotyped behavior in mice. Type of series: functional.
The subject of series [5] is Mus musculus. As to the kind of experiment: Inhibition of apomorphine induced stereotyped behavior in mice after intraperitoneal administration. Type of series: functional. The settings on record: ip. The method in brief:
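Male CF-1 mice (20-25 g, acclimated ≥3 days) received ip compound in 0.25% Tween 80 at 1, 10, 30 and 60 mg/kg (six/dose), alongside vehicle controls. After 30 min they were challenged with apomorphine 1 mg/kg sc. Stereotypy was scored every 5 min and totaled over the 30-min session.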

In another series the target is D(2) dopamine receptor (Rattus norvegicus, UniProt P61169). As to the kind of experiment: In vitro inhibition of [3H]spiperone binding to Dopamine receptor D2 from rat brain limbic tissue. It counts as tissue-based, Limbic system. A digest of the protocol: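 Limbic tissue (nucleus accumbens, septum, olfactory tubercle) from Sprague-Dawley rats, washed membranes at 0.2-0.3 mg protein. Incubated with 0.3 nM [3H]spiroperidol and a range of drug concentrations, 10 min at 37 °C, in Tris buffer pH 7.1 with NaCl, KCl, CaCl2, ascorbate and pargyline. Filtered through GF/B and counted by scintillation. Nonspecific binding defined with 1 μM (+)-butaclamol.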
Sequence of D(2) dopamine receptor (P61169 whole entry): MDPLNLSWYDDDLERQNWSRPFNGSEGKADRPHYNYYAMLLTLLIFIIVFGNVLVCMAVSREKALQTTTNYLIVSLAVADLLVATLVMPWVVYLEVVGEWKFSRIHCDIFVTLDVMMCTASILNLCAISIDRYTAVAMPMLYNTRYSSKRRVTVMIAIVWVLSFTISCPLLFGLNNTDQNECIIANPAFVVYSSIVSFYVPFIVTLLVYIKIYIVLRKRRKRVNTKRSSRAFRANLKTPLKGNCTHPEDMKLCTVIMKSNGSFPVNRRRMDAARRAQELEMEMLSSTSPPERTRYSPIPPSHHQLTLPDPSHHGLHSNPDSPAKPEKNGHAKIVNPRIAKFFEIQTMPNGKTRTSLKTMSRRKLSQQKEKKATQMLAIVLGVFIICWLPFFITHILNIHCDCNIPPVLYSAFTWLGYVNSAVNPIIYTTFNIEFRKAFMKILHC

Series [6] concerns Mus musculus. As to the kind of experiment: Inhibition of apomorphine induced stereotyped behavior (i.p.). The following applies: ip. It counts as functional.
The target in series [7] is T1, 5-hydroxytryptamine receptor 1A (Rattus norvegicus, UniProt P19327).
T1 sequence (P19327 whole entry): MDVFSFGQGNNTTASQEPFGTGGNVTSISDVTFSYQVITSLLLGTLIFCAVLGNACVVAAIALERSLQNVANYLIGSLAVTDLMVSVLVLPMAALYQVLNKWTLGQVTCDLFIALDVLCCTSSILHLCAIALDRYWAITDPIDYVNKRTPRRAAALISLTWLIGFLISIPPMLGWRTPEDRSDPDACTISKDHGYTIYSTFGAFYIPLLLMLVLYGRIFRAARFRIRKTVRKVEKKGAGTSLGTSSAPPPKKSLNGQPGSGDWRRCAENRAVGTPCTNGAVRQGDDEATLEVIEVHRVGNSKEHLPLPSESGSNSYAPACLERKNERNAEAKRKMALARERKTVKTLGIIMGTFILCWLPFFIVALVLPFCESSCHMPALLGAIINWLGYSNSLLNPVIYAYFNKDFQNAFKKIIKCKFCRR
The experiment in a line: In vitro inhibition of [3H]-8-hydroxy-2-(di-n-propylamino)tetralin binding to 5-hydroxytryptamine 1A receptor from rat hippocampal tissue.

Series [8] concerns the target T2, 5-hydroxytryptamine receptor 1A (Rattus norvegicus) (UniProt P19327).
T2 sequence (whole entry): T1 sequence (P19327 whole entry)
The experiment in a line: In vitro inhibition of [3H]-8-hydroxy-2-(di-n-propylamino)tetralin binding to 5-hydroxytryptamine 1A receptor from rat hippocampal tissue at 1 uM. The settings on record: Hippocampus.

A short description of series [9]: Partition coefficient (logP). Type of series: physicochemical. The following applies: octanol/water.
For series [10], the system named is Rattus norvegicus. As to the kind of experiment: Concentration required to produce 50% block in avoidance responding in conditioned avoidance response test in rat following peroral administration. It counts as functional. The method in brief: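 Previously trained rats were given compound po at pretreatment time to at least five rats per dose in a conditioned avoidance paradigm (shelf-jump or discrete trial). A control session preceded each drug run. Trials without avoidance were counted as a % of total trials, with control set at 100%. AB50 came from a least-squares dose-effect regression line.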

Series [11] addresses T2, 5-hydroxytryptamine receptor 1A (Rattus norvegicus). The experiment in a line: In vitro inhibition of [3H]-8-hydroxy-2-(di-n-propylamino)tetralin binding to 5-hydroxytryptamine 1A receptor from rat hippocampal tissue. The following applies: Hippocampus; concentration not given here.
The target in series [12] is D(2) dopamine receptor (Rattus norvegicus) (UniProt P61169). The experiment in a line: In vitro inhibition of [3H]spiperone binding to Dopamine receptor D2 from rat brain limbic tissue at 10 uM. It counts as tissue-based. The following applies: Limbic system.

A word on the inhibition: it is the share of the control response that was lost under treatment. As usually defined, the ED50 is the dose that gives a 50% effect, or the effect in half of the subjects. Lower therefore signals an effect at a small dose. As usually defined, the Ki is the dissociation constant of the complex between target and ligand, obtained from inhibition or displacement. A high value points to lower affinity. As usually defined, the logP is the decadic logarithm of the partition coefficient of the neutral form, usually between octanol and water. Read a high logP as a more lipophilic compound.

Sequence of D(2) dopamine receptor (Rattus norvegicus) (P61169 whole entry): as the sequence (P61169 whole entry) above

With `Cl.O=C1C2C3C=CC(C4CCC34)C2C(=O)N1CCCCN1CCN(c2cnccn2)CC1` (centres undefined), the inhibition in series [1] is 48%. In addition, the median effective dose (ED50) with Mus musculus [2] amounted to 15 mg/kg; in the series on Mus musculus [5], 32 mg/kg. This molecule also had an AB50 in the series filed under Rattus norvegicus [3] of 60 mg/kg. Moreover, the Ratio in series [4] is on record as 2.1.
Take `COc1ccccc1N1CCN(CCCCN2C(=O)C3C4C=CC(C5CC45)C3C2=O)CC1.Cl` (centres undefined): the inhibitory constant (Ki) at D(2) dopamine receptor came to 16 nM; in series [7], 1.3 nM. Moreover, the ED50 in the series on Mus musculus [6] and in the series on Mus musculus [5] was 10 mg/kg throughout. In the series listed under Rattus norvegicus [3], this molecule came in with an AB50 of 40 mg/kg. Besides, in series [4], the Ratio came to 1.
`Cl.O=C1C2C3C=CC(C4CC34)C2C(=O)N1CCCCN1CCN(c2cnccn2)CC1` (centres undefined): the inhibition amounted to 33% in series [1] and 68% in [8]. For the same molecule, the ED50 in the series with Mus musculus [2] was 14 mg/kg; with Mus musculus [5], 33 mg/kg. In addition, the AB50 in the series listed under Rattus norvegicus [3] came out at 49 mg/kg. Further, in [4], the Ratio amounted to 2.35.
In turn, `Cl.O=C1C2C3C=CC(CCC3)C2C(=O)N1CCCCN1CCN(c2ncccn2)CC1` (centres undefined) gave a logP in series [9] of 1.94. Further, the inhibition in series [1] was 53%. Moreover, the AB50 in the series listed under Rattus norvegicus [3] was determined as 40 mg/kg.
In turn, `Cl.O=C1C2C3C=CC(C4CC34)C2C(=O)N1CCCCN1CCN(c2ncccn2)CC1` (centres undefined) yielded a logP in [9] of 1.73. For the same molecule, the figures for the inhibition constant Ki (at D(2) dopamine receptor; in series [7]) were 488 nM and 38 nM, respectively. The AB50 in the series listed under Rattus norvegicus [3] was determined as 40 mg/kg.
As to `O=C1CC2(CCCC2)CC(=O)N1CCCCN1CCN(c2ncccn2)CC1` [BUSPIRONE], the AB50 worked out at 5 mg/kg in the series listed under Rattus norvegicus [3] and 32 mg/kg in the series on Rattus norvegicus [10].
Turning to `Cl.O=C1C2C3C=CC(C4CCC34)C2C(=O)N1CCCCN1CCN(c2ccc(C(F)(F)F)cn2)CC1` (centres undefined), the inhibition in series [1] came out at 65%; in series [11], 72%. Further, the AB50 in the series listed under Rattus norvegicus [3] is over 40 mg/kg.
Molecule `Cl.O=C1C2C3C=CC(C4C=CC43)C2C(=O)N1CCCCN1CCN(c2ncccn2)CC1` (centres undefined) yielded a logP in series [9] of 1.79. The same molecule yielded an inhibition in series [1] of 59%. The same molecule returned an AB50 in the series listed under Rattus norvegicus [3] of 13 mg/kg. Moreover, in series [4], the Ratio was found to be 7.6.
`Cl.O=C1C2C3CCC(C4CCC43)C2C(=O)N1CCCCN1CCN(c2ncccn2)CC1` (centres undefined) displayed a log partition coefficient (logP) in series [9] of 2.09. Also, the inhibitory constant (Ki) on D(2) dopamine receptor turned out to be 53 nM; in series [7], 1 nM. In addition, the AB50 in the series filed under Rattus norvegicus [3] worked out at 40 mg/kg.
In turn, `CC(C)=C1C2C=CC1C1C(=O)N(CCCCN3CCN(c4ncccn4)CC3)C(=O)C21.Cl` (centres undefined) returned an inhibition in series [12] of 50%. In the series filed under Rattus norvegicus [3], the AB50 is over 40 mg/kg.
Regarding `O=C1C2C3C=CC(C3)C2C(=O)N1CCCCN1CCN(c2ncccn2)CC1` (centres undefined), the logP in series [9] amounted to 1.36. Moreover, the Ki on D(2) dopamine receptor amounted to 248 nM; in series [7] it was 42 nM. In the series listed under Rattus norvegicus [3], this molecule returned an AB50 of 5 mg/kg.
With `O=C1c2ccccc2S(=O)(=O)N1CCCCN1CCN(c2ncccn2)CC1` [IPSAPIRONE], the AB50 in the series filed under Rattus norvegicus [3] came to 19 mg/kg; in the series with Rattus norvegicus [10] it was 42 mg/kg. In series [7], this molecule yielded an inhibition constant (Ki) of 10 nM.
In [9], `Cl.O=C1C2C3C=CC(C4CCC34)C2C(=O)N1CCCCN1CCN(c2ncccn2)CC1` (centres undefined) gave a lipophilicity (logP) of 2.02. Also, the AB50 in the series listed under Rattus norvegicus [3] amounted to 47 mg/kg. Moreover, in [7], the Ki was 1.3 nM.

The record behind these values is ChEMBL document CHEMBL1124154, “Polycyclic aryl- and heteroarylpiperazinyl imides as 5-HT1A receptor ligands and potential anxiolytic agents: synthesis and structure-activity relationship studies” (J Med Chem, 1988).
